Laboratory results published in ChEMBL document CHEMBL1140759, “Synthesis, anti-Toxoplasma gondii and antimicrobial activities of benzaldehyde 4-phenyl-3-thiosemicarbazones and 2-[(phenylmethylene)hydrazono]-4-oxo-3-phenyl-5-thiazolidineacetic acids” (Bioorg Med Chem, 2008).
Converted amounts (≈) assume the structure as drawn.

What was measured:
[1] = test system: Bacillus subtilis; test: Antimicrobial activity against Bacillus subtilis at 300 ug/disc; type: functional; conditions: read-out: IZ
Method in brief: (§1)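 Disc diffusion on agar plates inoculated with a standardized microbial suspension, with paper discs carrying known compound amounts. DMSO-only discs served as negative controls, and chloramphenicol, rifampicin (bacteria) or nistatin (fungi) as references. The read-out is the mean inhibition zone diameter in mm. Each run was done three times and repeated if results differed.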

[2] = test system: Staphylococcus aureus; test: Antimicrobial activity against Staphylococcus aureus at 300 ug/disc; type: functional; conditions: read-out: IZ; method in brief: as §1
[3] = test system: Toxoplasma gondii; test: Antiparasitic activity against Toxoplasma gondii infected african green monkey Vero cells at 0.1 mM assessed as infected cells; type: functional
Method in brief: (§2)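 Vero cells were infected with RH-strain tachyzoites (5:1 parasite:cell) for 1 h, washed with PBS, and grown 24 h at 37 °C in medium 199 with 5% FCS. Compound was then added for 24 h. Cells were fixed with Bouin's, stained with Giemsa, and at least 400 cells were counted by light microscopy for the percentage infected. Hydroxyurea and sulfadiazine served as references.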

[4] = test system: Toxoplasma gondii; test: Antiparasitic activity against Toxoplasma gondii infected african green monkey Vero cells at 5 mM assessed as infected cells; type: functional; method in brief: as §2
[5] = test system: Toxoplasma gondii; test: Antiparasitic activity against Toxoplasma gondii infected african green monkey Vero cells at 2 mM assessed as infected cells; type: functional; method in brief: as §2
[6] = test system: Candida; test: Antimicrobial activity against Candida sp. IMUR4249; type: functional
Method in brief: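 Tube dilution MIC, run on compounds with a disc-diffusion zone of at least 18 mm. The DMSO stock (1 mg/mL) was serially diluted to 10–220 µg/mL final in medium, and strains were inoculated at 10^8/mL. Media were tryptic soy or nutrient agar for bacteria and Sabouraud liquid for fungi, incubated 24–48 h at 37 °C (bacteria) or 30 °C (fungi). MIC is the lowest concentration giving clear tubes.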

[7] = test system: Escherichia coli; test: Antimicrobial activity against Escherichia coli at 300 ug/disc; type: functional; conditions: read-out: IZ; method in brief: as §1
[8] = test system: Toxoplasma gondii; test: Antiparasitic activity against Toxoplasma gondii infected african green monkey Vero cells at 8 mM assessed as infected cells; type: functional; method in brief: as §2
[9] = test system: Mycolicibacterium smegmatis; test: Antimicrobial activity against Mycobacterium smegmatis at 300 ug/disc; type: functional; conditions: read-out: IZ; method in brief: as §1
[10] = test system: Micrococcus luteus; test: Antimicrobial activity against Micrococcus luteus at 300 ug/disc; type: functional; conditions: read-out: IZ; method in brief: as §1
[11] = test system: Candida albicans; test: Antimicrobial activity against Candida albicans at 300 ug/disc; type: functional; conditions: read-out: IZ; method in brief: as §1
[12] = test system: Saccharomyces cerevisiae; test: Antimicrobial activity against Saccharomyces cerevisiae at 300 ug/disc; type: functional; conditions: read-out: IZ; method in brief: as §1
[13] = test system: Vero; test: Inhibition of uninfected african green monkey Vero cells; type: cell-based; conditions: Chlorocebus sabaeus
[14] = test system: Toxoplasma gondii; test: Inhibition of Toxoplasma gondii infected in african green monkey Vero cells; type: functional, organism-based
Method in brief: (§3)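 Infected Vero cultures were exposed to compound at 0.01–30 mM for 24 h, in triplicate per assay. IC50 for infected cells and intracellular parasites was derived by non-linear regression, using trypan blue exclusion.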

[15] = test system: Mycobacterium tuberculosis; test: Antimicrobial activity against Mycobacterium tuberculosis at 300 ug/disc; type: functional; conditions: read-out: IZ
Method in brief: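 Agar disc diffusion: paper discs loaded with compound placed on agar plates seeded with a standardised microbial suspension. DMSO-only discs served as negative control. Chloramphenicol and rifampicin (bacteria) or nistatin (fungi) gave reference zones. Read-out was mean zone of inhibition diameter (mm). Each experiment was run three times and repeated if results differed.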

[16] = test system: Toxoplasma gondii; test: Inhibition of intracellular parasite Toxoplasma gondii; type: functional, organism-based; method in brief: as §3
[17] = test system: Toxoplasma gondii; test: Antiparasitic activity against Toxoplasma gondii infected african green monkey Vero cells at 20 mM assessed as infected cells; type: functional; method in brief: as §2
[18] = test system: Candida; test: Antimicrobial activity against Candida sp. IMUR1224 at 300 ug/disc; type: functional; conditions: read-out: IZ; method in brief: as §1
[19] = test system: Candida; test: Antimicrobial activity against Candida sp. IMUR720 at 300 ug/disc; type: functional; conditions: read-out: IZ; method in brief: as §1
[20] = test system: Enterococcus faecalis; test: Antimicrobial activity against Streptococcus faecalis at 300 ug/disc; type: functional; conditions: read-out: IZ; method in brief: as §1
[21] = test system: Klebsiella pneumoniae; test: Antimicrobial activity against Klebsiella pneumoniae at 300 ug/disc; type: functional; conditions: read-out: IZ; method in brief: as §1
[22] = test system: Mycolicibacterium phlei; test: Antimicrobial activity against Mycobacterium phlei at 300 ug/disc; type: functional; conditions: read-out: IZ; method in brief: as §1
[23] = test system: Candida; test: Antimicrobial activity against Candida sp. IMUR4249 at 300 ug/disc; type: functional; conditions: read-out: IZ; method in brief: as §1
[24] = test system: Mycobacterium tuberculosis; test: Antimicrobial activity against Mycobacterium tuberculosis; type: functional

| Structure (SMILES) | zone of inhibition at 300 µg/disc [1] [mm] | zone of inhibition at 300 µg/disc [2] [mm] | Activity [3] [%] | Activity [4] [%] | Activity [5] [%] | zone of inhibition at 300 µg/disc [7] [mm] | Activity [8] [%] | zone of inhibition at 300 µg/disc [9] [mm] | zone of inhibition at 300 µg/disc [10] [mm] | zone of inhibition at 300 µg/disc [11] [mm] | zone of inhibition at 300 µg/disc [12] [mm] | IC50 [13] [µM] | IC50 [14] [µM] | zone of inhibition at 300 µg/disc [15] [mm] | IC50 [16] [µM] | Activity [17] [%] | zone of inhibition at 300 µg/disc [18] [mm] | zone of inhibition at 300 µg/disc [19] [mm] | zone of inhibition at 300 µg/disc [20] [mm] | zone of inhibition at 300 µg/disc [21] [mm] | also measured |
| --- | --- | --- | --- | --- | --- | --- | --- | --- | --- | --- | --- | --- | --- | --- | --- | --- | --- | --- | --- | --- | --- |
| COc1cccc(/C=N/N=C2\SC(CC(=O)O)C(=O)N2c2ccccc2)c1 (centres undefined) | 9 | 14 | 34.16 | 7.3 | 28.71 | < 7 | 4.16 | < 7 | 22 | < 7 | < 7 | 5000 | 3000 | < 7 | 100 | 0 | < 7 | < 7 | 11 | < 7 | MFC [6]: 70 µg/mL (≈ 183 µM); MIC [6]: 80 µg/mL (≈ 209 µM); zone of inhibition at 300 µg/disc [22]: < 7 mm; zone of inhibition at 300 µg/disc [23]: 18 mm |
| O=C(O)CC1S/C(=N\N=C\c2ccccc2F)N(c2ccccc2)C1=O (centres undefined) | 15 | < 7 | 70.79 | 0 | 16.14 | < 7 | 0 | 13 | 25 | 7 | < 7 | 2000 | 2000 | 14 | 1000 | 0 | < 7 | < 7 | 16 | < 7 | MFC [6]: 70 µg/mL (≈ 188 µM); MIC [6]: 80 µg/mL (≈ 215 µM); zone of inhibition at 300 µg/disc [22]: 7 mm; zone of inhibition at 300 µg/disc [23]: 20 mm |
| O=C(O)CC1S/C(=N\N=C\c2ccc(F)cc2)N(c2ccccc2)C1=O (centres undefined) | 14 | < 7 | 21.7 | 0 | 10.2 | < 7 | 0 | 12 | 15 | 8 | < 7 | 2000 | 50 | 14 | 50 | 0 | < 7 | < 7 | 16 | < 7 | MFC [6]: 70 µg/mL (≈ 188 µM); MIC [6]: 80 µg/mL (≈ 215 µM); zone of inhibition at 300 µg/disc [22]: 7 mm; zone of inhibition at 300 µg/disc [23]: 22 mm |
| O=C(O)CC1S/C(=N\N=C\c2ccc(Cl)cc2)N(c2ccccc2)C1=O (centres undefined) | 13 | < 7 | 68.15 | 0 | 35.3 | < 7 | 0 | 15 | 21 | 8 | < 7 | 2000 | 1500 | 17 | 500 | 0 | < 7 | < 7 | 15 | < 7 | MFC [6]: 140 µg/mL (≈ 361 µM); MIC [6]: 150 µg/mL (≈ 387 µM); zone of inhibition at 300 µg/disc [22]: 12 mm; zone of inhibition at 300 µg/disc [23]: 20 mm |
| O=C(O)CC1S/C(=N\N=C\c2ccc(Cl)cc2Cl)N(c2ccccc2)C1=O (centres undefined) | 17 | 10 | 63.23 | 19.05 | 18.08 | < 7 | 0 | 16 | 20 | 7 | < 7 | 2000 | 1500 | 22 | 1000 | 0 | < 7 | < 7 | 15 | < 7 | MBC [24]: 60 µg/mL (≈ 142 µM); MIC [24]: 70 µg/mL (≈ 166 µM); zone of inhibition at 300 µg/disc [22]: 12 mm; zone of inhibition at 300 µg/disc [23]: 14 mm |
| COc1ccc(/C=N/N=C2\SC(CC(=O)O)C(=O)N2c2ccccc2)c(OC)c1 (centres undefined) | < 7 | < 7 | 66.36 | 0 | 39.5 | < 7 | 0 | < 7 | 15 | 13 | 12 | 5000 | 2000 | < 7 | 500 | 0 | < 7 | < 7 | < 7 | < 7 | MFC [6]: 70 µg/mL (≈ 169 µM); MIC [6]: 80 µg/mL (≈ 193 µM); zone of inhibition at 300 µg/disc [22]: < 7 mm; zone of inhibition at 300 µg/disc [23]: 20 mm |
